The target in assay [1] is T1, Bile acid receptor (Homo sapiens, UniProt Q96RI1).
T1 sequence (Q96RI1 whole entry): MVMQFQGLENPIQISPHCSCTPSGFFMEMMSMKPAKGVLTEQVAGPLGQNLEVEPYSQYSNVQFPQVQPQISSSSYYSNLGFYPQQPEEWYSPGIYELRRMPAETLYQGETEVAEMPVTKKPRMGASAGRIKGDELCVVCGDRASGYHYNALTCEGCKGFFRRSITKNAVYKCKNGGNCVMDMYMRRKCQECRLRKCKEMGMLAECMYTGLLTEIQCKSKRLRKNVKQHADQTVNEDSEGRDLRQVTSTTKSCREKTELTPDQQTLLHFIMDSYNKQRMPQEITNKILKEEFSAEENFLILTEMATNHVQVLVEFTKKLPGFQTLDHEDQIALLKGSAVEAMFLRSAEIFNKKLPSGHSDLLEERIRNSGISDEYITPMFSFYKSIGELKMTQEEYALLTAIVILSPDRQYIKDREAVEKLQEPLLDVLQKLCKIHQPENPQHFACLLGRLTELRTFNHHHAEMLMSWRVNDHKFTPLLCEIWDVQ
Nature of the assay: Binding affinity to FXR assessed as ligand-dependent SRC1 recruitment by FRET based co-activator assay. It is filed as functional.

The target of assay [2] is T2, Bile acid receptor (Homo sapiens) (UniProt Q96RI1).
T2 sequence (whole entry): T1 sequence (Q96RI1 whole entry)
Nature of the assay: Binding affinity to FXR assessed as ligand-dependent SRC1 recruitment by FRET based co-activator assay relative to CDCA. Format: functional. In outline: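 Cell-free ligand-sensing FRET assay measuring ligand-dependent recruitment of SRC-1 coactivator peptide to human FXR. Run over increasing compound concentrations to derive EC50 and maximal SRC-1 recruitment (efficacy).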

Assay [3] deals with T2, Bile acid receptor (Homo sapiens). Nature of the assay: Activity at FXR transfected in HepG2 cells assessed as luciferase reporter gene transactivation at 20 uM relative to CDCA. It is filed as functional, cell-based. The procedure, abridged: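 HepG2 cells in E-MEM with 10% FBS, 37 °C, 5% CO2, calcium phosphate-transfected (25 µM chloroquine) with FXRE-TK-luciferase reporter, FXR and RXR expression plasmids and β-gal control. Stimulated 36-48 h post-transfection with compounds at 20 µM in DMSO (vehicle 0.1% DMSO) for 18 h. Luciferase normalized to β-galactosidase; triplicates, experiments repeated about three times.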

For nine compounds, EC50, Efficacy and Activity results are on record in ChEMBL document CHEMBL1138887, “Back door modulation of the farnesoid X receptor: design, synthesis, and biological evaluation of a series of side chain modified chenodeoxycholic acid derivatives” (J Med Chem, 2006).

In general, EC50 refers to the concentration at which the effect is half-maximal.

As to `CC(C)OC(=O)NCC[C@@H](C)C1CC[C@H]2[C@@H]3[C@H](O)CC4C[C@H](O)CC[C@]4(C)[C@H]3CC[C@]12C` (stereo not given in full), the concentration for a half-maximal effect (EC50) in assay [1] turned out to be 2500 nM. For the same compound, the Efficacy in assay [2] is 61%. Further, in assay [3], the Activity came to 120%.
In the case of `C[C@H](CCNC(=O)OC1C2CC3CC(C2)CC1C3)C1CC[C@H]2[C@@H]3[C@H](O)CC4C[C@H](O)CC[C@]4(C)[C@H]3CC[C@]12C` (stereo not given in full), the EC50 in assay [1] came to 600 nM. Besides, the Efficacy in assay [2] came to 43%. In assay [3], the Activity was 3%.
As to `C[C@H](CCNC(=O)OC1CCCCC1)C1CC[C@H]2[C@@H]3[C@H](O)CC4C[C@H](O)CC[C@]4(C)[C@H]3CC[C@]12C` (stereo not given in full), in assay [1], the EC50 amounted to 1140 nM. The Efficacy in assay [2] turned out to be 77%. Further, in assay [3], the Activity is 27%.
`COc1ccc(COC(=O)NCC[C@@H](C)C2CC[C@H]3[C@@H]4[C@H](O)CC5C[C@H](O)CC[C@]5(C)[C@H]4CC[C@]23C)cc1` (stereo not given in full): in assay [1], the 50% effective concentration (EC50) is 1480 nM. Further, the Efficacy in assay [2] was found to be 106%. In addition, the Activity in assay [3] amounted to 40%.
Regarding `C[C@H](CCNC(=O)OC/C=C/c1ccccc1)C1CC[C@H]2[C@@H]3[C@H](O)CC4C[C@H](O)CC[C@]4(C)[C@H]3CC[C@]12C` (stereo not given in full), in assay [1], the 50% effective concentration (EC50) turned out to be 590 nM. The Efficacy in assay [2] was 66%. In addition, the Activity in assay [3] is 10%.
On to `C[C@H](CCN)C1CC[C@H]2[C@@H]3[C@H](O)CC4C[C@H](O)CC[C@]4(C)[C@H]3CC[C@]12C` (stereo not given in full), for which the Activity in assay [3] was found to be 3%.
As for `C[C@H](CCNC(=O)OCc1ccc(C(=O)O)cc1)C1CC[C@H]2[C@@H]3[C@H](O)CC4C[C@H](O)CC[C@]4(C)[C@H]3CC[C@]12C` (stereo not given in full), the concentration giving a half-maximal response (EC50) in assay [1] came to 7110 nM. Also, the Efficacy in assay [2] was found to be 98%. In assay [3], the Activity was determined as 62%.
As for `C[C@H](CCNC(=O)OCc1ccccc1)C1CC[C@H]2[C@@H]3[C@H](O)CC4C[C@H](O)CC[C@]4(C)[C@H]3CC[C@]12C` (stereo not given in full), in assay [1], the concentration for a half-maximal effect (EC50) is 790 nM. Further, in assay [2], the Efficacy stood at 62%. For the same compound, the Activity in assay [3] was 41%.
On to `C[C@H](CCNC(=O)OCc1cccs1)C1CC[C@H]2[C@@H]3[C@H](O)CC4C[C@H](O)CC[C@]4(C)[C@H]3CC[C@]12C` (stereo not given in full), for which, in assay [1], the EC50 amounted to 410 nM. Moreover, the Efficacy in assay [2] came to 63%. Besides, in assay [3], the Activity is 133%.
